From ChEMBL document CHEMBL1142767, “2-(2-Furanyl)-7-phenyl[1,2,4]triazolo[1,5-c]pyrimidin-5-amine analogs: highly potent, orally active, adenosine A2A antagonists. Part 1” (Bioorg Med Chem Lett, 2005)
pKi: −log10 of the molar value. The source made the active and inactive calls.

Tests used:
[1] = tested on: Rattus norvegicus; experiment: Anti-cataleptic activity in Rat at oral dose of 3 mg/kg retested at 1 hr after administration; type: functional
Summary of the method: (§1)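 Male CD rats, 200-240 g, housed 4 per cage on a 12-h light/dark cycle. Catalepsy was induced with haloperidol 1 mg/kg s.c. After 30 min, each rat was placed facing upward on a wire screen inclined at 60°, and time to move one limb was recorded (cut-off 120 s). Rats immobile >75 s received test compound orally and were retested at 1 and 4 h.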

[2] = tested on: Rattus norvegicus; experiment: Anti-cataleptic activity in Rat at oral dose of 3 mg/kg retested at 4 hr after administration; type: functional; summary of the method: as §1
[3] = target: Adenosine receptor A2a (Rattus norvegicus, UniProt P30543); experiment: In vitro ability to displace [3H]SCH-58261 from A2A adenosine receptor in Rat
[4] = target: Adenosine receptors; A1 & A2a (Rattus norvegicus) (UniProt P25099+P30543)
[5] = tested on: Rattus norvegicus; experiment: Anti-cataleptic activity in Rat at oral dose of 3 mg/kg retested at 1 and 4 hr after administration; Activity Not Traced; type: functional, organism-based; design: dose 3 mg/kg; summary of the method: as §1

Adenosine receptors; A1 & A2a (Rattus norvegicus), sequence (P25099 whole entry, looked up): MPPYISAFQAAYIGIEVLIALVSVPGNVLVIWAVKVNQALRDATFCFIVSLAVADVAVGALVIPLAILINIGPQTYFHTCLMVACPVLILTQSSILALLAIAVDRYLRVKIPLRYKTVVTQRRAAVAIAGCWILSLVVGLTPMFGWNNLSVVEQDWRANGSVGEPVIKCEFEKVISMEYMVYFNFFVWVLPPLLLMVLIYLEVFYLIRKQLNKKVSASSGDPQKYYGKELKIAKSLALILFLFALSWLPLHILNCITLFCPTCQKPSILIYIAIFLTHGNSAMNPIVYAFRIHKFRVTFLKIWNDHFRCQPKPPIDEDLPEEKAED
Adenosine receptors; A1 & A2a (Rattus norvegicus), sequence (P30543 whole entry, looked up): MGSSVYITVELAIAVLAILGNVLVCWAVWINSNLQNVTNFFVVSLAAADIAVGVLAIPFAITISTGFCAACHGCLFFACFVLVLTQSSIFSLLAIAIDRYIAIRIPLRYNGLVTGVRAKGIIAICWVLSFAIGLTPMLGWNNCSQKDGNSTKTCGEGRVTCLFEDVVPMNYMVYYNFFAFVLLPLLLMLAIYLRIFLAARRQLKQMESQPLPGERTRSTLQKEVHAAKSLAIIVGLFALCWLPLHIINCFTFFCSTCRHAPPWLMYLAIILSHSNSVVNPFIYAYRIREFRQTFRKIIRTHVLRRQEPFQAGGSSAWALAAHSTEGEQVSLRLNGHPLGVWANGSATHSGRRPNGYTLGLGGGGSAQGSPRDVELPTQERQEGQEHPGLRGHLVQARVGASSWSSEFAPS
Adenosine receptor A2a, sequence (P30543 whole entry): as the sequence (P30543 whole entry, looked up) above

Row | pKi [3] | Index [4] | SMILES | Activity [1] | Activity [2] | Activity [5]
1 | 5.77 | 1 | COc1cccc(OC)c1-c1cc2nc(-c3ccco3)nn2c(N)n1 |  |  | 
2 | 8.66 | 338 | COCCOc1c(F)cc(N2CCN(Cc3cccc(-c4cc5nc(-c6ccco6)nn5c(N)n4)c3)CC2)cc1F | 28 | 47 | 
3 | 8.48 | 134 | COCCOc1ccc(N2CCN(Cc3cccc(-c4cc5nc(-c6ccco6)nn5c(N)n4)c3)CC2)cc1OC | 33 | 39 | 
4 | 8.44 | 85 | COCCOc1ccc(N2CCN(Cc3cccc(-c4cc5nc(-c6ccco6)nn5c(N)n4)c3)CC2)c(C#N)c1 |  |  | inactive
5 | 8.57 | 642 | COCCOc1ccc(N2CCN(Cc3cccc(-c4cc5nc(-c6ccco6)nn5c(N)n4)c3)CC2)c(F)c1 | 20 | 0 | 
6 | 8.30 | 20 | COc1cccc(-c2cc3nc(-c4ccco4)nn3c(N)n2)c1 |  |  | 
7 | 8.33 | 31 | CC(C)c1ccc(-c2cc3nc(-c4ccco4)nn3c(N)n2)cc1 |  |  | 
8 | 7.66 | 12 | Cc1ccccc1-c1cc2nc(-c3ccco3)nn2c(N)n1 |  |  | 
9 | 8.08 | 19 | Cc1ccc(-c2cc3nc(-c4ccco4)nn3c(N)n2)cc1 |  |  | 
10 | 8.55 | 601 | COCCOc1ccc(N2CCN(Cc3cccc(-c4cc5nc(-c6ccco6)nn5c(N)n4)c3)CC2)cc1 | 40 | 65 | 
11 | 8.35 | 65 | COc1ccc(OC)c(-c2cc3nc(-c4ccco4)nn3c(N)n2)c1 |  |  | 
12 | 8.13 | 115 | Nc1nc(-c2cccc(CN3CCC(c4ccc(F)cc4)CC3)c2)cc2nc(-c3ccco3)nn12 | 20 | 20 | 
13 | 8.37 | 27 | COc1ccccc1-c1cc2nc(-c3ccco3)nn2c(N)n1 |  |  | 
14 | 8.19 | 71 | COCCOc1cc(F)c(N2CCN(Cc3cccc(-c4cc5nc(-c6ccco6)nn5c(N)n4)c3)CC2)c(F)c1 |  |  | inactive
15 | 8.14 | 103 | COc1ccc(-c2cc3nc(-c4ccco4)nn3c(N)n2)cc1 |  |  | 
16 | 8.05 | 202 | COCCOc1ccc(C2CCN(Cc3cccc(-c4cc5nc(-c6ccco6)nn5c(N)n4)c3)CC2)cc1 | 0 | 0 | 

Row | pKi [3] | Index [4] | SMILES | Activity [1] | Activity [2] | Activity [5]
17 | 8.54 | 98 | COc1ccc(-c2cc3nc(-c4ccco4)nn3c(N)n2)c(OC)c1 |  |  | 
18 | 8.54 | 204 | COCCOc1ccc(N2CCN(Cc3cccc(-c4cc5nc(-c6ccco6)nn5c(N)n4)c3)CC2)c(Cl)c1 | 12 | 15 | 
19 | 8.40 | 115 | COCCOc1cccc(N2CCN(Cc3cccc(-c4cc5nc(-c6ccco6)nn5c(N)n4)c3)CC2)c1 | 29 | 53 | 
20 | 8.35 | 17 | COc1ccc(-c2cc3nc(-c4ccco4)nn3c(N)n2)c(OC)c1OC |  |  | 
21 | 8.15 | 3 | Nc1nc(-c2ccccc2)cc2nc(-c3ccco3)nn12 |  |  | 
22 | 8.34 | 69 | Nc1nc(-c2cccc(CN3CCN(c4ccccc4)CC3)c2)cc2nc(-c3ccco3)nn12 |  |  | inactive
23 | 8.35 | 69 | COc1cc(-c2cc3nc(-c4ccco4)nn3c(N)n2)cc(OC)c1OC |  |  | 
24 | 8.55 | 135 | Nc1nc(-c2cccc(CO)c2)cc2nc(-c3ccco3)nn12 |  |  | 
25 | 7.66 | 27 | COc1cccc(-c2cc3nc(-c4ccco4)nn3c(N)n2)c1OC |  |  | 
26 | 8.57 | 72 | COCCOc1ccc(N2CCN(Cc3cccc(-c4cc5nc(-c6ccco6)nn5c(N)n4)c3)CC2)c(C)c1 |  |  | inactive
27 | 8.36 | 15 | Nc1nc(-c2cccs2)cc2nc(-c3ccco3)nn12 |  |  | 
28 | 8.14 | 64 | COc1ccc(-c2cc3nc(-c4ccco4)nn3c(N)n2)cc1OC |  |  | 
29 | 8.27 | 14 | N#Cc1cccc(-c2cc3nc(-c4ccco4)nn3c(N)n2)c1 |  |  | 
30 | 8.43 | 13 | Cc1cccc(-c2cc3nc(-c4ccco4)nn3c(N)n2)c1 |  |  | 
31 | 8.30 | 11 | Nc1cccc(-c2cc3nc(-c4ccco4)nn3c(N)n2)c1 |  |  | 
32 | 7.98 | 3 | Nc1nc(-c2cccc(CN3CCN(c4ccc(Cl)c(Cl)c4)CC3)c2)cc2nc(-c3ccco3)nn12 |  |  | inactive

Row | SMILES | pKi [3] | Index [4] | Activity [1] | Activity [2] | Activity [5]
33 | COCCOc1ccc(N2CCN(Cc3cccc(-c4cc5nc(-c6ccco6)nn5c(N)n4)c3)CC2)cc1C#N | 8.96 | 314 | 14 | 9 | 
34 | CN(CCc1ccccc1)Cc1cccc(-c2cc3nc(-c4ccco4)nn3c(N)n2)c1 | 8.44 | 135 |  |  | inactive
35 | Nc1nc(-c2cccc(CN3CCN(c4nccs4)CC3)c2)cc2nc(-c3ccco3)nn12 | 8.62 | 192 | 20 | 10 | 
36 | Nc1nc(-c2cccc(-c3ccccc3)c2)cc2nc(-c3ccco3)nn12 | 8.26 | 82 |  |  | 
37 | Nc1nc(-c2ccccn2)cc2nc(-c3ccco3)nn12 | 8.85 | 34 |  |  | 
38 | Nc1nc(-c2cccc(CN3CCC(c4ccccc4)CC3)c2)cc2nc(-c3ccco3)nn12 | 8.34 | 69 |  |  | inactive
39 | Nc1nc(-c2cccnc2)cc2nc(-c3ccco3)nn12 | 8.18 | 65 |  |  | 
40 | Nc1nc(-c2ccncc2)cc2nc(-c3ccco3)nn12 | 8.72 | 66 |  |  | 
